Laboratory results reported in ChEMBL document CHEMBL4177755, “Combating Drug-Resistant Fungi with Novel Imperfectly Amphipathic Palindromic Peptides” (J Med Chem, 2018).
Values after ≈ are worked out from the molar mass of the structure shown.

Experiments:
Type in all cases: functional
Candida albicans [1] = test: Antifungal activity against Candida albicans cgmcc 2.2086 after 48 hrs by broth microdilution method; conditions: cgmcc 2.2086, 48 h
Procedure, shortened: (§1)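 Modified CLSI M27-A2 broth microdilution. Yeast at (0.5−1) × 10^3 CFU/mL in MOPS-buffered RPMI 1640 was mixed 1:1 with peptide serially diluted in 0.2% BSA and incubated 48 h at 28 °C. Absorbance was read at 492 nm; MIC is the lowest concentration inhibiting 95% of growth. Triplicate, three biological replicates.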

Candida albicans [2] = test: Antifungal activity against Candida albicans SP3931 after 48 hrs by broth microdilution method; conditions: SP3931, 48 h; procedure, shortened: as §1
Candida albicans [3] = test: Antifungal activity against Candida albicans SP3903 after 48 hrs by broth microdilution method; conditions: SP3903, 48 h; procedure, shortened: as §1
Candida albicans [4] = test: Antifungal activity against Candida albicans SP3902 after 48 hrs by broth microdilution method; conditions: SP3902, 48 h; procedure, shortened: as §1
Candida albicans [5] = test: Antifungal activity against Candida albicans SP3876 after 48 hrs by broth microdilution method; conditions: SP3876, 48 h; procedure, shortened: as §1
Candida albicans [6] = test: Antifungal activity against Candida albicans isolated from alveolar fluid after 48 hrs by broth microdilution method; procedure, shortened: as §1
Candida albicans [7] = test: Antifungal activity against fluconazole-resistant Candida albicans 56452 after 48 hrs by broth microdilution method; conditions: Candida albicans, 56452, 48 h; procedure, shortened: as §1
Candida albicans [8] = test: Antifungal activity against fluconazole-resistant Candida albicans 56214 after 48 hrs by broth microdilution method; conditions: Candida albicans, 56214, 48 h; procedure, shortened: as §1
Candida albicans [9] = test: Antifungal activity against Candida albicans 14936 after 48 hrs by broth microdilution method; conditions: Candida albicans, 14936, 48 h; procedure, shortened: as §1
Candida albicans [10] = test: Antifungal activity against fluconazole-resistant Candida albicans 17546 after 48 hrs by broth microdilution method; conditions: Candida albicans, 17546, 48 h; procedure, shortened: as §1
Candida tropicalis [11] = test: Antifungal activity against Candida tropicalis cgmcc 2.1975 after 48 hrs by broth microdilution method; conditions: cgmcc 2.1975, 48 h
Procedure, shortened: (§2)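 Modified CLSI M27-A2 broth microdilution. Yeast were suspended in MOPS-buffered RPMI 1640 at a final (0.5−1) × 10^3 CFU/mL and mixed 1:1 with peptide serially diluted in 0.2% BSA. Plates were incubated 48 h at 28 °C and read at A492. MIC is the lowest concentration giving 95% inhibition. Run in triplicate with three biological replicates.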

Pichia kudriavzevii [12] = test: Antifungal activity against Candida krusei cgmcc 2.1857 after 48 hrs by broth microdilution method; conditions: cgmcc 2.1857, 48 h; procedure, shortened: as §2
Candida parapsilosis [13] = test: Antifungal activity against Candida parapsilosis cgmcc 2.3989 after 48 hrs by broth microdilution method; conditions: Lodderomyces parapsilosis, cgmcc 2.3989, 48 h; procedure, shortened: as §2
Candida albicans [14] = test: Fungicidal activity against Candida albicans cgmcc 2.2086 after 96 hrs; conditions: cgmcc 2.2086, 96 h, read-out: MFC99.9
Procedure, shortened: (§3)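 After the 48 h, 28 °C broth microdilution in MOPS-buffered RPMI 1640 (inoculum (0.5−1) × 10^3 CFU/mL), 50 μL from each well was plated on YM agar for a further 48 h at 28 °C. MFC is the lowest concentration killing at least 99.9% of cells. Triplicate, three biological replicates.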

Candida albicans [15] = test: Fungicidal activity against Candida albicans SP3931 after 96 hrs; conditions: SP3931, 96 h, read-out: MFC99.9; procedure, shortened: as §3
Candida albicans [16] = test: Fungicidal activity against Candida albicans SP3903 after 96 hrs; conditions: SP3903, 96 h, read-out: MFC99.9; procedure, shortened: as §3
Candida albicans [17] = test: Fungicidal activity against Candida albicans SP3902 after 96 hrs; conditions: SP3902, 96 h, read-out: MFC99.9; procedure, shortened: as §3
Candida albicans [18] = test: Fungicidal activity against Candida albicans SP3876 after 96 hrs; conditions: SP3876, 96 h, read-out: MFC99.9; procedure, shortened: as §3
Candida albicans [19] = test: Fungicidal activity against Candida albicans isolated from alveolar fluid after 96 hrs; conditions: read-out: MFC99.9; procedure, shortened: as §3
Candida albicans [20] = test: Fungicidal activity against fluconazole-resistant Candida albicans 56452 after 96 hrs; conditions: Candida albicans, 56452, 96 h; read-out: MFC99.9; procedure, shortened: as §3
Candida albicans [21] = test: Fungicidal activity against fluconazole-resistant Candida albicans 56214 after 96 hrs; conditions: Candida albicans, 56214, 96 h; read-out: MFC99.9; procedure, shortened: as §3
Candida albicans [22] = test: Fungicidal activity against Candida albicans 14936 after 96 hrs; conditions: Candida albicans, 14936, 96 h; read-out: MFC99.9; procedure, shortened: as §3
Candida albicans [23] = test: Fungicidal activity against fluconazole-resistant Candida albicans 17546 after 96 hrs; conditions: Candida albicans, 17546, 96 h; read-out: MFC99.9; procedure, shortened: as §3
Candida tropicalis [24] = test: Fungicidal activity against Candida tropicalis cgmcc 2.1975 after 96 hrs; conditions: cgmcc 2.1975, 96 h, read-out: MFC99.9
Procedure, shortened: (§4)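 Wells from the 48 h, 28 °C RPMI 1640/MOPS microdilution plates were plated on YM agar and incubated a further 48 h at 28 °C. MFC is the lowest concentration killing at least 99.9% of cells. Run in triplicate with three biological replicates.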

Pichia kudriavzevii [25] = test: Fungicidal activity against Candida krusei cgmcc 2.1857 after 96 hrs; conditions: cgmcc 2.1857, 96 h, read-out: MFC99.9; procedure, shortened: as §4
Candida parapsilosis [26] = test: Fungicidal activity against Candida parapsilosis cgmcc 2.3989 after 96 hrs; conditions: Lodderomyces parapsilosis, cgmcc 2.3989, 96 h; read-out: MFC99.9; procedure, shortened: as §4
Candida albicans [27] = test: Antifungal activity against Candida albicans cgmcc 2.2086 in presence of NaCl by broth dilution method
Candida albicans [28] = test: Antifungal activity against Candida albicans cgmcc 2.2086 in presence of KCl by broth dilution method
Candida albicans [29] = test: Antifungal activity against Candida albicans cgmcc 2.2086 in presence of NH4Cl by broth dilution method
Candida albicans [30] = test: Antifungal activity against Candida albicans cgmcc 2.2086 in presence of MgCl2 by broth dilution method
Candida albicans [31] = test: Antifungal activity against Candida albicans cgmcc 2.2086 in presence of CaCl2 by broth dilution method
Candida albicans [32] = test: Antifungal activity against Candida albicans cgmcc 2.2086 in presence of ZnCl2 by broth dilution method
Candida albicans [33] = test: Antifungal activity against Candida albicans cgmcc 2.2086 in presence of FeCl3 by broth dilution method
Candida albicans [34] = test: Antifungal activity against Candida albicans cgmcc 2.2086 in presence of 12.5% human heat-inactivated serum by broth dilution method
Candida albicans [35] = test: Antifungal activity against Candida albicans cgmcc 2.2086 in presence of 25% human heat-inactivated serum by broth dilution method
Candida albicans [36] = test: Antifungal activity against Candida albicans cgmcc 2.2086 in presence of 50% human heat-inactivated serum by broth dilution method
Candida albicans [37] = test: Antifungal activity against Candida albicans 58288 after 48 hrs by broth microdilution method; conditions: Candida albicans, 58288, 48 h; procedure, shortened: as §1
Candida albicans [38] = test: Fungicidal activity against Candida albicans 58288 after 96 hrs; conditions: Candida albicans, 58288, 96 h; read-out: MFC99.9; procedure, shortened: as §3

`CC(=O)N1CCN(c2ccc(OCC3COC(Cn4ccnc4)(c4ccc(Cl)cc4Cl)O3)cc2)CC1` (stereo not drawn) [KETOCONAZOLE] was tested, and the MIC95 (Candida albicans [1]) was 0.25 µM (≈ 0.133 µg/mL), the MIC95 (Candida albicans [2]) was over 64 µM and the MIC95 (Candida albicans [3]) was over 64 µM. It also gave an MIC95 (Candida albicans [4]) of over 64 µM, an MIC95 (Candida albicans [5]) of over 64 µM and an MIC95 (Candida albicans [6]) of 0.5 µM (≈ 0.266 µg/mL). The MIC95 (Candida albicans [7]) was 64 µM (≈ 34 µg/mL), the MIC95 (Candida albicans [8]) was 64 µM (≈ 34 µg/mL) and the MIC95 (Candida albicans [9]) was over 64 µM. For the same compound, the MIC95 (Candida albicans [10]) was 32 µM (≈ 17 µg/mL), the MIC95 (Candida tropicalis [11]) was 0.25 µM (≈ 0.133 µg/mL) and the MIC95 (Pichia kudriavzevii [12]) was 1 µM (≈ 0.531 µg/mL). For the same compound, the MIC95 (Candida parapsilosis [13]) was 0.25 µM (≈ 0.133 µg/mL), the MFC (Candida albicans [14]) was 1 µM (≈ 0.531 µg/mL) and the MFC (Candida albicans [15]) was over 64 µM. The MFC (Candida albicans [16]) was over 64 µM, the MFC (Candida albicans [17]) was over 64 µM and the MFC (Candida albicans [18]) was over 64 µM. It also gave an MFC (Candida albicans [19]) of 2 µM (≈ 1.06 µg/mL), an MFC (Candida albicans [20]) of over 64 µM and an MFC (Candida albicans [21]) of over 64 µM. The MFC (Candida albicans [22]) was over 64 µM, the MFC (Candida albicans [23]) was 64 µM (≈ 34 µg/mL) and the MFC (Candida tropicalis [24]) was 1 µM (≈ 0.531 µg/mL). The MFC (Pichia kudriavzevii [25]) was 1 µM (≈ 0.531 µg/mL), the MFC (Candida parapsilosis [26]) was 1 µM (≈ 0.531 µg/mL) and the MIC (Candida albicans [27]) was 0.25 µM. For the same compound, the MIC (Candida albicans [28]) was 0.25 µM, the MIC (Candida albicans [29]) was 0.25 µM and the MIC (Candida albicans [30]) was 0.25 µM. It also gave an MIC (Candida albicans [31]) of 0.5 µM, an MIC (Candida albicans [32]) of 0.25 µM and an MIC (Candida albicans [33]) of 0.25 µM. The MIC (Candida albicans [34]) was 0.25 µM, the MIC (Candida albicans [35]) was 0.25 µM and the MIC (Candida albicans [36]) was 0.5 µM. For the same compound, the MIC95 (Candida albicans [37]) was 1 µM (≈ 0.531 µg/mL) and the MFC (Candida albicans [38]) was over 64 µM.
